According to ChEMBL document CHEMBL1128741, “Synthesis and biological evaluation of 5-fluoro-2'-deoxyuridine phosphoramidate analogs” (J Med Chem, 1995):

How the values were obtained:
B16 = assay: In vitro cytotoxicity (LC99) was measured against B16 Melanoma cells; format: cell-based; conditions: mouse
How it was run: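 B16 melanoma cells in exponential growth, (2–3) × 10⁶ in 10 mL serum-free MEM, exposed to drug for 2 h, then washed and resuspended in MEM + 10% FBS. Plated at 50–50 000 cells/plate, grown 8 d at 37 °C. Colonies stained with crystal violet and counted. LC99 (2-log drop in colony formation) taken from log-linear part of log surviving fraction vs concentration.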

L1210 [1] = assay: In vitro growth inhibition of L1210 cells 48 hours after administration of compound; format: functional, cell-based; conditions: Mus musculus, L1210, 48 h
How it was run: (§1)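 Exponentially growing L1210 cells at (3–6) × 10⁴/mL in Fischer's medium with 10% horse serum, glutamine and antibiotic-antimycotic. Drug exposure lasted the stated time (2, 8, 24 or 48 h). Cells were then spun down and resuspended in drug-free medium. Coulter counts were taken 48 h after the start of treatment and expressed as percent of control. IC50 is given in μM.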

L1210 [2] = assay: In vitro growth inhibition of L1210 cells 8 hours after administration of compound; format: functional, cell-based; conditions: Mus musculus, L1210, 8 h; how it was run: as §1
L1210 [3] = assay: In vitro growth inhibition of L1210 cells 2 hours after administration of compound; format: functional, cell-based; conditions: Mus musculus, L1210, 2 h; how it was run: as §1
L1210 [4] = assay: In vitro growth inhibition of L1210 cells 24 hours after administration of compound; format: functional, cell-based; conditions: Mus musculus, L1210, 24 h; how it was run: as §1

SMILES	LC99 (B16) [µM]	IC50 (L1210 [1]) [nM]	IC50 (L1210 [2]) [nM]	IC50 (L1210 [3]) [nM]	IC50 (L1210 [4]) [nM]
CC1CC(C)(C)NC(CCOP(=O)(OC[C@H]2O[C@@H](n3ccc(=O)[nH]c3=O)C[C@@H]2O)N(CCBr)CCBr)O1 (stereo partly specified)	155				
CC1CC(C)(C)NC(CCOP(=O)(OC[C@H]2O[C@@H](n3ccc(=O)[nH]c3=O)C[C@@H]2O)N(C)CCCl)O1 (stereo partly specified)		550	16500	40000	6000
CC1CC(C)(C)NC(CCOP(=O)(OC[C@H]2O[C@@H](n3cc(F)c(=O)[nH]c3=O)C[C@@H]2O)N(C)CCI)O1 (stereo partly specified)	95	2	75	190	6
CC1CC(C)(C)NC(CCOP(=O)(OC[C@H]2O[C@@H](n3cc(F)c(=O)[nH]c3=O)C[C@@H]2O)N(C)CCCl)O1 (stereo partly specified)	375	3.5	160	300	25
CC1CC(C)(C)NC(CCOP(=O)(OC[C@H]2O[C@@H](n3cc(F)c(=O)[nH]c3=O)C[C@@H]2O)N2CCOCC2)O1 (stereo partly specified)		150	5000	15000	900
CC1CC(C)(C)NC(CCOP(=O)(OC[C@H]2O[C@@H](n3cc(F)c(=O)[nH]c3=O)C[C@@H]2O)N(CCBr)CCBr)O1 (stereo partly specified)	100				
Cc1ccc(S(=O)(=O)OCCN(C)P(=O)(OCCC2NC(C)(C)CC(C)O2)OC[C@H]2O[C@@H](n3cc(F)c(=O)[nH]c3=O)C[C@@H]2O)cc1 (stereo partly specified)	141	2.5	60	160	19
CC1CC(C)(C)NC(CCOP(=O)(OC[C@H]2O[C@@H](n3ccc(=O)[nH]c3=O)C[C@@H]2O)N(C)CCBr)O1 (stereo partly specified)	319	430	8200	20000	1300
CC1CC(C)(C)NC(CCOP(=O)(OC[C@H]2O[C@@H](n3cc(F)c(=O)[nH]c3=O)C[C@@H]2O)N(C)CCBr)O1 (stereo partly specified)	101	2.5	50	120	18
CC1CC(C)(C)NC(CCOP(=O)(OC[C@H]2O[C@@H](n3cc(F)c(=O)[nH]c3=O)C[C@@H]2O)N2CCCCC2)O1 (stereo partly specified)	650	8	260	750	24
Cc1cn([C@H]2C[C@H](O)[C@@H](COP(=O)(OCCC3NC(C)(C)CC(C)O3)N(C)CCBr)O2)c(=O)[nH]c1=O (stereo partly specified)	165	590	10500	13000	7000
O=c1[nH]cc(F)c(=O)[nH]1 [FLUOROURACIL]	> 2000	120	630	2200	220
Cc1cn([C@H]2C[C@H](O)[C@@H](COP(=O)(OCCC3NC(C)(C)CC(C)O3)N(CCBr)CCBr)O2)c(=O)[nH]c1=O (stereo partly specified)	120				
